# Screens as filed in PubChem.
# Most compounds without a hit are left out; they make up all but 4.3% or so of the library.
# CAL PDZ FP-1: blocks peptide binding to human CAL PDZ domain | actives 0.02% (n = 330,000) | inhibition, % at 20 µM | Q9HD26 | purified CAL PDZ, TMR-peptide fluorescence polarization, 1 h;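 active = highest replicate inhibition of at least 40%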;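 also: plate controls were DMSO neutral control wells for no effect and unlabeled competitor peptide control wells for full effect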
#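 material = purified tagged CAL PDZ domain construct (CerCALP) | buffer or medium = sodium phosphate/NaCl buffer pH 7.4 with TCEP, IgG, Thesit | reagent = TMR-labelled reporter peptide T*-PRC34 bound in PDZ groove | incubation = 1 h room-temperature incubation prior to read | measured by = fluorescence polarization (mP) | evaluation = percent inhibition from loss of millipolarization | control set = unlabelled peptide and DMSO controls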
# ALR H2O2 inh: human ALR oxidase inhibition via reduced H2O2; P55789; purified ALR, DTT oxidation, H2O2 HRP-luminol luminescence; inhibition, % (concentration not given with the values); actives 3.8% (n = 290,000); AID 485317;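 active = mean replicate inhibition above about 79%, with every replicate also reaching it, limit read from the data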
# Target sequence (P55789 whole entry, looked up): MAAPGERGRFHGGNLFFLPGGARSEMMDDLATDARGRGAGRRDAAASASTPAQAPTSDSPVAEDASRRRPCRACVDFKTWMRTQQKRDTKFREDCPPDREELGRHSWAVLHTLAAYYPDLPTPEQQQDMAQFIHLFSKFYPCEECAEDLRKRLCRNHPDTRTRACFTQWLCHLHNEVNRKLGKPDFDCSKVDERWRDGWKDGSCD
# Rtt109 HAT inh: C. albicans Rtt109 histone acetyltransferase inhibition; Q5AAJ8; purified Rtt109/Vps75, ThioGlo CoA-SH fluorescence, 4 h; inhibition, % at 34.9 µM; actives 0.16% (n = 330,000); AID 540336;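 active = inhibition of at least 50% in every replicate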
# Target sequence (Q5AAJ8 whole entry, looked up): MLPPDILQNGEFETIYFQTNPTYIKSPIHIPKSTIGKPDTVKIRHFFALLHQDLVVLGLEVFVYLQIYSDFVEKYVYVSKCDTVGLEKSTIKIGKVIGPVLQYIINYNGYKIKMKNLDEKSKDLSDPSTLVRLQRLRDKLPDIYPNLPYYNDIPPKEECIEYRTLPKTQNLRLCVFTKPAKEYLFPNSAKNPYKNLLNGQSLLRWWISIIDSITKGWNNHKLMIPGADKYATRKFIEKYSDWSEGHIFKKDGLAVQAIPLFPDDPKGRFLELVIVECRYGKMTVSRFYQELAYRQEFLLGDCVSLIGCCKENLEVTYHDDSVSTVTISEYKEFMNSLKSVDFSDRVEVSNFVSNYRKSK
# CAL PDZ FP-2: blocks peptide binding to the human CAL PDZ domain; Q9HD26; purified CAL PDZ, TMR-peptide fluorescence polarization, 1 h; inhibition, % at 24.9 µM; actives 0.92% (n = 300,000); AID 602252;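 active = mean inhibition of at least 30% with at least half of replicates also reaching 30%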;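 also: 0% = DMSO neutral control and 100% = excess unlabeled competitor peptide PRC23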
# Dyrk1A ADPGlo: blocks rat Dyrk1A kinase activity; AID 504441; actives 0.43% (n = 310,000); inhibition, % at 12.5 µM; ADP-Glo luminescence, NFATc1 peptide; in the data active = inhibition above about 50%;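 also: plate controls were vehicle with enzyme for no effect and no enzyme for full effect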
# Starred values were filed as active, the others as inactive; ? = inconclusive; / = not tested or not shown.
SMILES,CAL PDZ FP-1,ALR H2O2 inh,Rtt109 HAT inh,CAL PDZ FP-2,Dyrk1A ADPGlo
Cc1ccc(CNc2nc(C)nc3sc4c(c23)CCC4)cc1,-2,-2,7,2,7
C=CCn1c(-c2csc(-c3ccccc3)n2)n[nH]c1=S,-1,14,-2,-2,10
CCOC(=O)c1c(-c2cccc(C)c2)csc1NC(=O)C1CC=CCC1C(=O)O (stereo not drawn),-2,98*,?,-6,11
COc1ccc(C2=CC3=C(Br)C(=O)C(C)(O)C(=O)C3=CO2)cc1 (stereo not drawn),-1,90*,-9,-1,4
C=CCN1C(=O)c2ccc(C(=O)N(C)CC(=O)Nc3cccc(F)c3)cc2C1=O,-3,-2,5,2,-6
O=C(Nc1c(C(=O)O)oc2ccc(Br)cc12)c1ccccc1,-3,95*,8,-14,2
O=C(Cc1ccc2ccccc2c1)NC(Cc1ccccc1)C(=O)O (stereo not drawn),0,/,-4,-4,-1
CC1CCCN(C(=O)Cn2cnc3c2c(=O)n(C)c(=O)n3C)C1 (stereo not drawn),/,0,3,36*,/
CCCCc1c(O)nc(SCC(=O)N2CCOCC2)[nH]c1=O,0,98*,-68,/,-7
Cc1c(C(=O)N2CCCCCC2)nnn1-c1nonc1N,0,0,-8,49*,2
NC(=S)N=Nc1c(O)[nH]c2c(Br)cc(Br)cc12,1,-3,17,-3,5
CCOc1ccc2nc(N3C(=O)C(O)=C(C(=O)c4ccco4)C3c3ccco3)sc2c1 (stereo not drawn),0,6,-1,3,/
O=C(CN1C(=O)COc2ccccc21)Nc1ccccc1F,-1,/,0,-7,/
CC1CCCCC1NS(=O)(=O)CCNC(=O)c1ccccc1 (stereo not drawn),0,1,-4,35*,/
O=C(Nc1cccc(C(=O)Nc2ccc(F)cc2F)c1)c1ccccc1,0,-3,4,1,-2
O=C(CSc1ccccc1)Nc1ccc(N2CCN(c3ccccc3)CC2)c(F)c1,0,100*,0,/,1
CC(=O)Nc1ccc(SCCN2CC[C@@H](C(C)(C)C)CCC2=O)cc1,-1,99*,25,-1,0
OC(COCc1cccs1)CN1CCN(c2cccc(Cl)c2)CC1 (stereo not drawn),0,91*,-10,1,5
CCOC(=O)N1CCN(C(=O)c2ccc3c(c2)N(Cc2ccccc2)CCS3)CC1,0,98*,1,-1,1
CCC(C)(C)n1nnnc1CN1CCc2ccccc21,-2,98*,2,-1,-1
O=C(NCCN1CCOCC1)c1ccc(CSc2nc3ccncc3n2Cc2ccc(F)cc2)cc1,-1,99*,/,-1,8
Cc1cccc(NCCNc2cccc(C)c2)c1,0,99*,-12,-6,1
COC1=C/C(=C/c2c(N)n3nc(CC(=O)N4CCCCC4)sc3nc2=O)C=CC1=O,-2,100*,-1,-4,11
CCCOc1ccc(NC(=O)c2c(-c3ccccc3)noc2C)cc1,1,11,13,/,13
O=C(Nc1cccs1)NC1CCCC1,-1,99*,-3,0,2
SMILES,CAL PDZ FP-1,ALR H2O2 inh,Rtt109 HAT inh,CAL PDZ FP-2,Dyrk1A ADPGlo
O=C(CCc1nc(-c2ccccc2Cl)no1)NCc1ccco1,-1,/,-3,-4,8
CC1CCN(CCCn2c(=S)[nH]c3c(sc4ccccc43)c2=O)CC1,12,25,-1,50*,8
COc1ccc(NC2CCCN(C(=O)c3csc(C)n3)C2)cc1 (stereo not drawn),-2,99*,8,0,-2
COc1ccc(C(C)=O)cc1COC(=O)C(CO)NS(=O)(=O)c1ccc(Br)cc1 (stereo not drawn),-1,/,-3,1,/
c1ccc(-c2nc3cc4ccccc4cc3[nH]2)nc1,-3,-7,-1,-6,8
CC(C)(C)c1csc(NC(=O)CSC2=NCCS2)n1,-1,99*,-3,0,2
O=C(CSc1ccccc1)NCCc1ccccc1,0,-14,-1,/,16
O=[N+]([O-])c1cc([N+](=O)[O-])c(Oc2c(F)ccc(F)c2F)cc1NN1CCCCC1,0,96*,1,-2,-2
O=C1c2cc(Br)ccc2OC2C=CC=CC12 (stereo not drawn),0,/,-3,6,2
O=S(=O)(O)c1ccc(N=Nc2ccccc2)cc1,0,-5,0,-4,/
COc1ccc(SC[C@H](C)CN2CC[C@H](C(C)(C)C)CCC2=O)cc1,-1,99*,12,-3,-1
Cc1c(N=C2SCC(=O)N2/N=C\c2ccc(Br)cc2)c(=O)n(-c2ccccc2)n1C,0,92*,-5,0,-6
CNC(=O)C(=O)NCC1OCCN1S(=O)(=O)c1ccc(OC)c(OC)c1 (stereo not drawn),-3,-11,-20,-2,-7
Cc1cc(C)nc(SCc2nc3ncccn3c2Br)n1,0,3,-21,-2,2
O=C(COC(=O)c1ccc(Cl)c(S(=O)(=O)NCc2ccccc2)c1)NCC1CCCO1 (stereo not drawn),0,3,/,44*,3
C/C(=N/NC(=O)Cc1cc(=O)[nH][nH]1)c1ccc([N+](=O)[O-])cc1,-2,15,/,36*,-2
Oc1cc2c(cc1O)C(c1ccccc1)CNCC2 (stereo not drawn),1,98*,-3,-2,-1
CC1CC2(CC(C)(C(=O)CSc3nc4ccccc4s3)OC2=O)C(=O)O1 (stereo not drawn),-1,98*,5,0,7
N#CC(C#N)=Cc1ccc(OC(=O)c2ccccn2)cc1,0,97*,8,0,-3
Cc1ccc(S(=O)(=O)NCCOC(=O)Nc2sc(=S)n(C)c2C)cc1,-5,51,1,-10,-19
Cc1ccc(C)c(NC(=O)CS(=O)(=O)c2c[nH]c3ccccc23)c1,/,-16,-4,1,-3
Cn1cnc2cc(NCc3ccc(Cl)cc3)ccc21,0,94*,-3,-2,4
CCOc1ccc(NC(=O)CSc2nnc(-c3cc(C)[nH]n3)n2N)cc1,-1,-5,-4,3,3
Cc1ccc(N/N=C(\C#N)C(=N)N2CCCCC2)cc1,-1,99*,-10,-4,0
O=C(NCc1ccc2c(c1)OCO2)c1nc(S(=O)(=O)Cc2ccccc2F)ncc1Cl,-1,3,30,-1,-6
SMILES,CAL PDZ FP-1,ALR H2O2 inh,Rtt109 HAT inh,CAL PDZ FP-2,Dyrk1A ADPGlo
O=C(Nc1nnc(C2=COCCO2)o1)c1ccc(S(=O)(=O)N2CCCC2)cc1,-1,2,-2,1,2
Cc1c(C(=O)NNC(=O)c2ccccc2O)oc2ccc(Br)cc12,0,4,-5,4,-1
COc1ccc(-n2c(=S)[nH]c3cc(C(=O)NC4CCCCC4)ccc3c2=O)c(OC)c1,0,91*,-8,-3,/
O=C1C(C=NCc2cccnc2)=C(O)c2ccccc21,-1,/,1,3,5
Cc1ccc(NCc2nnc(SCC(=O)N3CCCCC3)n2CC2CCCO2)c(C)c1 (stereo not drawn),0,92*,-4,-3,5
C=CCn1c(C)cc(C(=O)COC(=O)CNC(=O)c2ccccc2)c1C,0,41,3,2,-8
NC(=O)NC(=O)CC1S/C(=N/N=C2\CSC(=O)N2)NC1=O (stereo not drawn),-1,85*,-23,0,/
Cc1ccc(Cn2cc(/C=N/Nc3ccc([N+](=O)[O-])cn3)c3ccccc32)cc1,-3,-6,/,-4,-7
O=Cc1cccc2ccc3cccc(C(=O)O)c3c12,1,-7,-3,4,-6
